Calls of active or inactive are those of the source. The calls are words filed in the database; no cut-off is given here.
What was measured:
Leishmania donovani [1] = experiment: Antileishmanial activity against Leishmania donovani MHOM/IN/80/Dd8 promastigotes transfected with luciferase reporter gene assessed as inhibition of promastigotes growth incubated for 72 hrs by Steady-Glo reagent based luminescence analysis; type: functional, organism-based; conditions: for IC50: MHOM/IN/80/Dd8, 72 h
Summary of the method: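 Luciferase-transgenic L. donovani promastigotes kept under G418 (20 μg mL⁻¹) in Medium 199 with 10% FCS at 25 ± 1 °C. Late-log cells seeded at 5×10⁵ per well with serial dilutions in DMSO for 72 h, DMSO controls run alongside. Luminescence read with Steady-Glo. % inhibition = (N−n)/N×100 vs untreated. IC50 by probit analysis, mean ± SD of three assays.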

Leishmania donovani [2] = experiment: Antileishmanial activity against Leishmania donovani MHOM/IN/80/Dd8 amastigotes infected in mouse J774.A1 cells assessed as inhibition of amastigotes growth incubated for 48 hrs by Steady-Glo reagent based luminescence analysis; type: functional, organism-based; conditions: for IC50: MHOM/IN/80/Dd8, J774.A1, 48 h
Summary of the method: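 J774A cells (2×10⁵ per well, RPMI-1640 with 15% FCS) incubated 24 h at 37 °C in CO2, then infected with stationary-phase luciferase promastigotes (2×10⁶ per well) to give amastigotes. Compound added in fresh medium for 48 h at 37 °C. Medium replaced by PBS, Steady-Glo luminescence read, % inhibition vs untreated. IC50 by probit analysis, mean ± SD of three assays.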

[3] = Cytotoxicity against mouse J774.A1 cells assessed as reduction in cell growth incubated for 48 hrs by MTT assay; type: toxicity, cell-based
Summary of the method: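 J774A cells seeded at 0.2 million per well, incubated overnight at 37 °C with 5% CO2, then exposed to compound dilutions in DMSO (DMSO controls) for 48 h. Viability by MTT formazan, OD at 600 nm against blank. CC50 is the concentration giving 50% viability loss vs medium-only cells, from probit analysis. Mean ± SD of three assays.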

[4] = Selectivity index, ratio of CC50 for cytotoxicity against mouse J774.A1 cells to IC50 for antileishmanial activity against Leishmania donovani MHOM/IN/80/Dd8 amastigotes infected in mouse J774.A1 cells; type: toxicity, cell-based; conditions: read-out: Ratio CC50/IC50
Summary of the method: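 SI = CC50 in J774A cells (MTT, 48 h) divided by IC50 against intracellular amastigotes (luciferase, 48 h). Both values are means of three independent assays.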

Brugia malayi = experiment: Antifilarial activity against Brugia malayi assessed as reduction in worm viability by measuring inhibition of MTT reduction at 50 to 100 uM incubated for 24 hrs by MTT assay relative to control; type: functional; conditions: dose 50-100 µM
Plasmodium falciparum = experiment: Antimalarial activity against Plasmodium falciparum 3D7; type: functional, organism-based
[5] = Clearance in golden hamster at 50 mg/kg, po measured after 5 mins to 24 hrs by LC-MS/MS analysis; type: ADME, organism-based, Mesocricetus auratus; conditions: in vivo, time 5-1440 min
Summary of the method: (§1)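 Golden hamsters fasted before dosing, oral 50 mg kg⁻¹. Retro-orbital blood drawn under anesthesia from 5 min to 24 h, spun at 6000g for 20 min, plasma stored at -80 °C. Protein precipitation with acetonitrile containing carbamazepine IS (3 ng mL⁻¹). LC-MS/MS on C18 column, isocratic 90% acetonitrile, positive mode, transition m/z 375.2/198.3. Parameters from non-compartmental analysis.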

[6] = Volume of distribution in golden hamster at 50 mg/kg, po measured after 5 mins to 24 hrs by LC-MS/MS analysis; type: ADME, organism-based, Mesocricetus auratus; conditions: in vivo, time 5-1440 min; summary of the method: as §1
[7] = AUC in golden hamster at 50 mg/kg, po measured after 5 mins to 24 hrs by LC-MS/MS analysis; type: ADME, organism-based, Mesocricetus auratus; set-up: time lower 5 min, dose 50 mg/kg, time upper 1440 min, route po; conditions: in vivo; summary of the method: as §1
[8] = MRT in golden hamster at 50 mg/kg, po measured after 5 mins to 24 hrs by LC-MS/MS analysis; type: ADME, organism-based, Mesocricetus auratus; conditions: in vivo, time 5-1440 min; summary of the method: as §1
[9] = Stability of compound in simulated intestinal fluid assessed as parent compound remaining at pH 6.8 measured for 120 mins by LC-MS/MS analysis; type: ADME; conditions: read-out: Stability
Summary of the method: (§2)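 Simulated fluids prepared to USP (SGF pH 1.2, SIF pH 6.8, SPF pH 7.4) and hamster plasma pre-incubated at 37 ± 2 °C for 15 min in a shaking water bath, then spiked with compound. Aliquots taken at intervals up to 120 min, quenched with acetonitrile, vortexed and centrifuged. Remaining analyte quantified by LC-MS/MS.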

[10] = Stability of compound in simulated physiological fluid assessed as compound remaining at pH 7.4 measured for 120 mins by LC-MS analysis; type: physicochemical; conditions: read-out: Stability; summary of the method: as §2
[11] = Cmax in golden hamster at 50 mg/kg, po measured after 5 mins to 24 hrs by LC-MS/MS analysis; type: ADME, organism-based, Mesocricetus auratus; set-up: dose 50 mg/kg, time upper 1440 min, time lower 5 min, route po; conditions: in vivo; summary of the method: as §1
[12] = Stability of compound in golden hamster plasma assessed as compound remaining measured for 120 mins by LC-MS analysis; type: ADME, cell-free, Mesocricetus auratus; conditions: read-out: Stability; summary of the method: as §2
[13] = Tmax in golden hamster at 50 mg/kg, po measured after 5 mins to 24 hrs by LC-MS/MS analysis; type: ADME, organism-based, Mesocricetus auratus; conditions: in vivo, time 5-1440 min; summary of the method: as §1
[14] = Stability of compound in simulated gastric fluid assessed as parent compound remaining at pH 1.2 measured for 120 mins by LC-MS/MS analysis; type: ADME; conditions: read-out: Stability; summary of the method: as §2
[15] = Half life in golden hamster at 50 mg/kg, po measured after 5 mins to 24 hrs by LC-MS/MS analysis; type: ADME, organism-based, Mesocricetus auratus; conditions: in vivo, time 5-1440 min; summary of the method: as §1

| Compound | IC50 (Leishmania donovani [1]) [µM] | IC50 (Leishmania donovani [2]) [µM] | CC50 at 48 h [3] [µM] | selectivity ratio [4] | further results |
| --- | --- | --- | --- | --- | --- |
| O=C1OC(O)C(NCc2cn(-c3ccc(F)c(Cl)c3)nn2)=C1Cl (stereo not given) | 35.5 | 10.6 | 78 | 7.38 |  |
| Cc1ccc(-n2cc(CNC3=C(Cl)C(=O)OC3O)nn2)cc1C (stereo not given) | 32.5 | 10.1 | 93.5 | 9.27 | inhibition (INH) (Brugia malayi): 52% |
| COc1cc(-n2cc(CNC3=C(Cl)C(=O)OC3O)nn2)cc(OC)c1OC (stereo not given) | ≥ 100 | 11.3 | 84.8 | 7.5 |  |
| COc1ccc(-n2cc(CNC3=C(Cl)C(=O)OC3O)nn2)cc1 (stereo not given) | ≥ 50 | ≥ 25 |  |  | IC50 (Plasmodium falciparum): 4.9 µM |
| CC(C)(C)c1ccc(-n2cc(CNC3=C(Cl)C(=O)OC3O)nn2)cc1 (stereo not given) | ≥ 50 | ≥ 25 |  |  | IC50 (Plasmodium falciparum): 4.4 µM |
| Cc1ccc(-n2cc(CNC3=C(Cl)C(=O)OC3O)nn2)cc1F (stereo not given) | ≥ 50 | ≥ 20 |  |  | inhibition (INH) (Brugia malayi): 66% |
| O=C1OC(O)C(NCc2cn(-c3ccc(F)cc3)nn2)=C1Cl (stereo not given) | ≥ 50 |  |  |  | IC50 (Plasmodium falciparum): 4.42 µM; inhibition (Leishmania donovani [2]): inactive |
| Cc1cc(C)c(-n2cc(CNC3=C(Cl)C(=O)OC3O)nn2)c(C)c1 (stereo not given) | ≥ 50 | ≥ 20 |  |  |  |
| O=C1OC(O)C(NCc2cn(-c3ccc(Cl)c(Cl)c3)nn2)=C1Cl (stereo not given) | 34.1 | 8.63 | 84.2 | 9.75 | inhibition (INH) (Brugia malayi): 52% |
| CCCCc1ccc(-n2cc(CNC3=C(Cl)C(=O)OC3O)nn2)cc1 (stereo not given) | ≥ 50 |  |  |  | inhibition (Leishmania donovani [2]): inactive |
| Cc1ccc(-n2cc(CNC3=C(Cl)C(=O)OC3O)nn2)cc1 (stereo not given) | ≥ 50 |  |  |  | inhibition (Leishmania donovani [2]): inactive |
| O=C1OC(O)C(NCc2cn(-c3ccc4c(c3)OCO4)nn2)=C1Cl (stereo not given) | ≥ 50 | ≥ 50 |  |  | IC50 (Plasmodium falciparum): 4.34 µM; inhibition (INH) (Brugia malayi): 52% |
| CCc1ccc(-n2cc(CNC3=C(Cl)C(=O)OC3O)nn2)cc1 (stereo not given) | ≥ 50 |  |  |  | inhibition (Leishmania donovani [2]): inactive |
| O=C1OC(O)C(NCc2cn(-c3ccc(F)c(C(F)(F)F)c3)nn2)=C1Cl (stereo not given) | 30.6 | 9.02 | 136 | 15 |  |
| CCCCCCCCCCCCCCCCOP(=O)([O-])OCC[N+](C)(C)C [MILTEFOSINE] |  | 9.42 | 52.1 | 5.53 |  |
| COc1ccc(-n2cc(CNC3=C(Cl)C(=O)OC3O)nn2)cc1OC (stereo not given) |  |  |  |  | inhibition (Leishmania donovani [1]): inactive; inhibition (Leishmania donovani [2]): inactive |
| C#CCNC1=C(Cl)C(=O)OC1O (stereo not given) | ≥ 50 | 11.3 | 97.2 | 8.56 | inhibition (INH) (Brugia malayi): 65% |
| O=C1OC(O)C(NCc2cn(-c3ccc(F)c(F)c3)nn2)=C1Cl (stereo not given) | ≥ 50 | 8.4 | 172 | 20.5 | IC50 (Plasmodium falciparum): 3.65 µM; CL/F [5]: 207 mL/min/kg; Vd [6]: 38.15 L/kg; AUC [7]: 4500 ng·h/mL; MRT [8]: 3.64 h; remaining at 2 h [9]: ≥ 70%; remaining at 2 h [10]: ≥ 70%; Cmax [11]: 1110 ng/mL; remaining at 2 h [12]: ≥ 70%; Tmax [13]: 2 h; remaining at 2 h [14]: ≥ 70%; half-life [15]: 129 min |
| O=C1OC(O)C(NCc2cn(-c3ccccc3[N+](=O)[O-])nn2)=C1Cl (stereo not given) | ≥ 50 | ≥ 25 |  |  |  |
| O=C1OC(O)C(NCc2cn(-c3ccc(Cl)cc3)nn2)=C1Cl (stereo not given) | ≥ 50 | ≥ 50 |  |  |  |
| O=C1OC(O)C(NCc2cn(-c3ccccc3Oc3ccccc3)nn2)=C1Cl (stereo not given) | ≥ 50 | ≥ 20 |  |  | IC50 (Plasmodium falciparum): 4.65 µM |
| CC(C)c1ccc(-n2cc(CNC3=C(Cl)C(=O)OC3O)nn2)cc1 (stereo not given) |  | ≥ 50 |  |  | inhibition (Leishmania donovani [1]): inactive |
| Cc1ccc(C)c(-n2cc(CNC3=C(Cl)C(=O)OC3O)nn2)c1 (stereo not given) | ≥ 50 | ≥ 50 |  |  | IC50 (Plasmodium falciparum): 4.57 µM |
| O=C1OC(O)C(NCc2cn(-c3cccc(C(F)(F)F)c3)nn2)=C1Cl (stereo not given) | 32.4 | 8.45 | 102 | 12.1 |  |
| O=C1OC(O)C(NCc2cn(-c3ccccc3)nn2)=C1Cl (stereo not given) | ≥ 50 |  |  |  | inhibition (Leishmania donovani [2]): inactive |
